Reference: ChEMBL document CHEMBL1155365, “2-Amino-9-aryl-3-cyano-4-methyl-7-oxo-6,7,8,9-tetrahydropyrido[2',3':4,5]thieno[2,3-b]pyridine derivatives as selective progesterone receptor agonists” (Bioorg Med Chem Lett, 2009)

Each compound was assayed against T1, Androgen receptor (Homo sapiens, UniProt P10275) (assay: Binding affinity to androgen receptor).
T1 sequence (P10275 whole entry): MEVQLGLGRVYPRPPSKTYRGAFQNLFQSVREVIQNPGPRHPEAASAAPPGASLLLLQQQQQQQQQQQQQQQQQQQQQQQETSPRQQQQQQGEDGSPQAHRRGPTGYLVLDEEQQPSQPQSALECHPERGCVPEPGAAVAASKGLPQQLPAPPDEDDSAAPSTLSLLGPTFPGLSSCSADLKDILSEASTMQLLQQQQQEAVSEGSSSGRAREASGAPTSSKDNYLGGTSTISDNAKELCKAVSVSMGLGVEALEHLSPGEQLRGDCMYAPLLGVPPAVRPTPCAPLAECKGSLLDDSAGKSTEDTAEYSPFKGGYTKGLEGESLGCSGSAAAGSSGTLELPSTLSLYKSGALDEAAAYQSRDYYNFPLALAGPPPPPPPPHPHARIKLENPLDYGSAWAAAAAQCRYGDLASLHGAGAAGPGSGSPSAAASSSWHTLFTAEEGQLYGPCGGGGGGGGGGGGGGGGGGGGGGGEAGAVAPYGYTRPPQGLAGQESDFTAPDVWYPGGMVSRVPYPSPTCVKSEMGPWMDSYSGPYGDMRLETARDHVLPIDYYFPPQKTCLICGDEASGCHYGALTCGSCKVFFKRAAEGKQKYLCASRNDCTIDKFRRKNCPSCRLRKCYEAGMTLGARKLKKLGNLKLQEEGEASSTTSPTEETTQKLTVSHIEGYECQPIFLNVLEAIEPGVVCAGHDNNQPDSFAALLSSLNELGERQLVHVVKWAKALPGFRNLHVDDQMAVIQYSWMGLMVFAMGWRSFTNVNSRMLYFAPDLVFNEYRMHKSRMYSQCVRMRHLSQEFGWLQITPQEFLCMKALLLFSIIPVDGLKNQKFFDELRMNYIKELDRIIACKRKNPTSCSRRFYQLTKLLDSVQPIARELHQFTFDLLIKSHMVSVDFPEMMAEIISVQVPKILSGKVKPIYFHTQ

Row | Compound | IC50 | pIC50
1 | Cc1c(C#N)c(Cl)nc2c3c(sc12)NC(=O)CC3c1ccccc1Cl (configuration not stated) | 2 µM | –
2 | Cc1c(C#N)c(N)nc2c3c(sc12)NC(=O)C[C@H]3c1ccccc1Cl | – | > 5
3 | Cc1c(C#N)c(N)nc2c3c(sc12)NC(=O)CC3c1ccccc1 (configuration not stated) | – | > 5
4 | Cc1ccccc1C1CC(=O)Nc2sc3c(C)c(C#N)c(N)nc3c21 (configuration not stated) | – | > 5

The compounds below were run against T2, Progesterone receptor (Homo sapiens, UniProt P06401) (assay: Agonist activity at progesterone receptor B expressed in CV-1 cells by MMTV luciferase reporter gene assay).
T2 sequence (P06401 whole entry): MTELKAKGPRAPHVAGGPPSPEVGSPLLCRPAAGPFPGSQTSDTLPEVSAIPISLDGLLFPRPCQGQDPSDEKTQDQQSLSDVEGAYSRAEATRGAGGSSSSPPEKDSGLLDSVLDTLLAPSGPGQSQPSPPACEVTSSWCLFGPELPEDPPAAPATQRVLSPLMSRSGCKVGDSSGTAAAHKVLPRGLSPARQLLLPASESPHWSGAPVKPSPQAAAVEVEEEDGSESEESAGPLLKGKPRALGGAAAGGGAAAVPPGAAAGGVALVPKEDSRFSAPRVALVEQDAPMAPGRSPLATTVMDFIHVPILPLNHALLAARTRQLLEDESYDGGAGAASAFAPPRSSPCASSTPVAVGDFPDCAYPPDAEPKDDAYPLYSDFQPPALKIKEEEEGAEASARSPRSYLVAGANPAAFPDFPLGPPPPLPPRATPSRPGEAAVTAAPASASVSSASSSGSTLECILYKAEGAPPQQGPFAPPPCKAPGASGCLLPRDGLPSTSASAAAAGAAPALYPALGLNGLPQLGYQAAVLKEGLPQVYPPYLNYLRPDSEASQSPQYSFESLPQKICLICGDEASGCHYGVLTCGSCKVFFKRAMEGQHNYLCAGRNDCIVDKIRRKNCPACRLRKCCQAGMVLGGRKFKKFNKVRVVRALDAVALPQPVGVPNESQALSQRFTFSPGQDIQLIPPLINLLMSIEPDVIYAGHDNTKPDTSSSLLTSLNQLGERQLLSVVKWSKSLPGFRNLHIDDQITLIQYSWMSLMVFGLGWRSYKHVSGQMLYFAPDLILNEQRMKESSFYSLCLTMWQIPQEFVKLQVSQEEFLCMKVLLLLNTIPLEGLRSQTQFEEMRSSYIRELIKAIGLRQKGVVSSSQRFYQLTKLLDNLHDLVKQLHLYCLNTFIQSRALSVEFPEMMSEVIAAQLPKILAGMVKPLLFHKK
Format: functional, cell-based

Row | Compound | EC50
5 | Cc1c(C#N)c(Cl)nc2c3c(sc12)NC(=O)CC3c1ccccc1Cl (configuration not stated) | 0.000794 µM
6 | COc1cccc(C2CC(=O)Nc3sc4c(C)c(C#N)c(N)nc4c32)c1 (configuration not stated) | > 10 µM
7 | Cc1c(C#N)c(N)nc2c3c(sc12)NC(=O)C[C@H]3c1ccccc1Cl | > 10 µM
8 | Cc1c(C#N)c(N)nc2c3c(sc12)NC(=O)CC3c1ccccc1 (configuration not stated) | > 10 µM
9 | Cc1ccccc1C1CC(=O)Nc2sc3c(C)c(C#N)c(N)nc3c21 (configuration not stated) | > 10 µM
10 | COc1ccccc1C1CC(=O)Nc2sc3c(C)c(C#N)c(N)nc3c21 (configuration not stated) | > 10 µM
11 | Cc1c(C#N)c(N)nc2c3c(sc12)NC(=O)CC3c1ccccc1F (configuration not stated) | 3.98 µM

These compounds were tested against T1, Androgen receptor (assay: Agonist activity at androgen receptor expressed in CV-1 cells by MMTV luciferase reporter assay).
Format: functional, cell-based

Row | Compound | EC50
12 | Cc1c(C#N)c(Cl)nc2c3c(sc12)NC(=O)CC3c1ccccc1Cl (configuration not stated) | > 10 µM

Each compound was assayed against T3, Progesterone receptor (Homo sapiens) (UniProt P06401) (assay: Agonist activity at progesterone receptor in human T47D cell after 24 hrs by alkaline phosphatase assay relative to progesterone).
T3 sequence (whole entry): T2 sequence (P06401 whole entry)

Row | Compound | Activity
13 | Cc1c(C#N)c(Cl)nc2c3c(sc12)NC(=O)CC3c1ccccc1Cl (configuration not stated) | 116%
14 | Cc1c(C#N)c(N)nc2c3c(sc12)NC(=O)CC3c1ccccc1F (configuration not stated) | 47%

What follows are compounds tested against T2, Progesterone receptor (assay: Displacement of fluormone PL RED from progesterone receptor after 2 hrs).
Method in brief: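 Fluorescence polarization competition: 40 nM PR ligand-binding domain, 2 nM Fluormone PL Red, 1 mM DTT in PR Red buffer with 2 mM CHAPS, added to compound; brief spin, light-protected, ~2 h at room temperature; read at 530 nm excitation/580 nm emission. Values are means of ≥2 determinations.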

Row | Compound | IC50
15 | Cc1c(C#N)c(Cl)nc2c3c(sc12)NC(=O)CC3c1ccccc1Cl (configuration not stated) | 0.0501 µM
16 | COc1cccc(C2CC(=O)Nc3sc4c(C)c(C#N)c(N)nc4c32)c1 (configuration not stated) | > 10 µM
17 | Cc1c(C#N)c(N)nc2c3c(sc12)NC(=O)C[C@H]3c1ccccc1Cl | 6.31 µM
18 | Cc1ccccc1C1CC(=O)Nc2sc3c(C)c(C#N)c(N)nc3c21 (configuration not stated) | 1.26 µM
19 | COc1ccccc1C1CC(=O)Nc2sc3c(C)c(C#N)c(N)nc3c21 (configuration not stated) | > 10 µM
20 | Cc1c(C#N)c(N)nc2c3c(sc12)NC(=O)CC3c1ccccc1F (configuration not stated) | 0.631 µM

What follows are compounds tested against T2, Progesterone receptor (assay: Agonist activity at progesterone receptor in human T47D cell after 24 hrs by alkaline phosphatase assay).
Format: functional, cell-based
Method in brief: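 T47D cells seeded and left to attach overnight, then treated with compound and incubated overnight. Next day pNPP-SPAP substrate added, 2 h in the dark, absorbance read at 405 nm. Potency as pEC50, efficacy as % of P4 response; means of ≥2 determinations.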

Row | Compound | pEC50
21 | Cc1c(C#N)c(Cl)nc2c3c(sc12)NC(=O)CC3c1ccccc1Cl (configuration not stated) | 8.6
22 | Cc1c(C#N)c(N)nc2c3c(sc12)NC(=O)CC3c1ccccc1F (configuration not stated) | 6.4
